# Screens deposited in PubChem BioAssay by several laboratories.
# Compounds with a hit are over-represented: about 2.4% of the library has one in this group of screens.
# JMJD2C inh = inhibitors of human GASC-1 (JMJD2C) demethylase | GST-JMJD2C(1-420) H3K9me3 demethylation, DELFIA europium | AID 2099 | 330,000 tested, 0.069% active | inhibition, % at 2.35 µM;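 active = more than half of a compound's replicate wells show inhibition beyond 50%, single wells judged on their own value; inconclusive = some, but no more than half, of replicates pass 50% inhibition; inactive = no replicate passes 50% inhibition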;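 also: signal counts dimethyl H3K9 product captured on neutravidin plate; 0% = median of DMSO wells and 100% = 0.3 times that DMSO median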
# mABHD4 FP = inhibitors of mouse ABHD4. Q8VD66. purified mABHD4, FP-Rh probe fluorescence polarization. inhibition, % at 8.92 µM. 370,000 tested, 0.54% active. AID 720543;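 active = inhibition exceeding the mean over every tested compound plus 3 SD, cut at about 30% in these data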;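 also: 0% = plate median of compound wells and 100% = S159A mutant with DMSO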
# Target sequence (Q8VD66 whole entry, looked up): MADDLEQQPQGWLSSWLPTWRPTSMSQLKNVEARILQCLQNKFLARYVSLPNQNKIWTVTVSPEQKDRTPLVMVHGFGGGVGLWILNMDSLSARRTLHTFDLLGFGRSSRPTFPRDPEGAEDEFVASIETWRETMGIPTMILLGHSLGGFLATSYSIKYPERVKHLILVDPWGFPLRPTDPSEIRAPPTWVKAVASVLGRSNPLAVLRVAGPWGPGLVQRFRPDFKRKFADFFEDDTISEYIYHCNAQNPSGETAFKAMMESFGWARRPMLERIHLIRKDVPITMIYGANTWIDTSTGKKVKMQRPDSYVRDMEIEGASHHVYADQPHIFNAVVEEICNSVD
#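 Assay system: mouse ABHD4 enzyme, wild type / Also added: fluorescent activity-based probe FP-Rh / Doses: single nominal dose of 8.92 µM, 0.89% DMSO final / Timing: 45 min compound pre-incubation plus 60 min probe step, 25 °C / Signal: FP readout, ex 525 nm / em 598 nm / Control set: S159A mutant/DMSO as 100%, compound-well median as 0%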
# SIAE primary = human SIAE inhibition, primary screen | inhibition, % at 9.66 µM | SIAE FP-Rh probe binding, fluorescence polarization | 370,000 tested, 0.69% active | Q9HAT2 | AID 1053197;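 active = inhibition above a cutoff: mean of compounds within the control limits plus 3 SD of those, cut at about 17% in these data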;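 also: 0% = plate median of compound wells and 100% = probe without SIAE protein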
# HTRA1 inh = HTRA1 (human) protease inhibition | recombinant HTRA1, FP-rhodamine activity-based probe, fluorescence polarization | 340,000 tested, 0.5% active | inhibition, % at 5.96 µM | AID 504803; in the data active = inhibition above about 36%;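 also: 0% = enzyme with DMSO and 100% = wells lacking enzyme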
# PRMT1 FP inh = inhibitors of human PRMT1; recombinant PRMT1, activity-based probe fluorescence polarization; 370,000 tested, 1.3% active; Q99873; inhibition, % at 2.79 µM;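 active = inhibition above about 21% made by adding two undisclosed values, limit read from the data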
# PRMT1 confirm = PRMT1 (human) inhibition, FP confirmation. shares compounds with PRMT1 FP inh. recombinant His-PRMT1, activity-based probe fluorescence polarization. 3,300 tested, 42% active. inhibition, % at 2.79 µM;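 active = mean inhibition across replicates above the hit cutoff derived for the earlier primary screen, cut at about 22% in these data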
# An asterisk follows results filed as active; ? = inconclusive; nt = not tested or not shown.
SMILES,JMJD2C inh,mABHD4 FP,SIAE primary,HTRA1 inh,PRMT1 FP inh,PRMT1 confirm
O=c1oc2c3c4c(cc2c(C(F)(F)F)c1CCN1CCOCC1)CCCN4CCC3,-2,-5,-7,5,53*,24*
CCN(CC)S(=O)(=O)c1cccc2cccnc12,11,-1,0,6,0,nt
COC(=O)[C@@H](CC(C)C)CP(=O)(OC)[C@@H](C)NC(=O)OCc1ccccc1 (stereo partly specified),nt,-3,2,nt,1,nt
Cc1ccccc1NC(=O)c1sc2nc(N3CCOCC3)c3c(c2c1N)CCCC3,?,10,2,-16,42*,41*
O=C(OCc1cn([C@H]2CN(CC3CCCCC3)[C@@H](c3ccc(Cl)cc3)C[C@@H]2O)nn1)c1ccccc1,nt,3,-7,-104,3,nt
Nc1ncc2c(n1)CC(c1ccco1)CC2=O (stereo unspecified),9,12,16,9,28*,4
CCC(=O)OCCNc1cc(Sc2nccn2C)c2nonc2c1[N+](=O)[O-],11,2,-1,0,43*,65*
CN(CCc1ccccn1)C1CC(=O)N(c2ccc(Cl)cc2)C1=O (stereo unspecified),5,1,-5,3,80*,16
COc1cc2c(cc1OC)C(Cc1ccccc1[N+](=O)[O-])=NCC2,nt,5,0,6,4,nt
Cc1ccc(-c2ccccc2)n1-c1cccc(C(=O)O)c1,-2,14,5,-1,62*,11
COC(=O)[C@]12CCCCC=C1N(Cc1ccc(OC)cc1)C(=O)[C@@H]2CC(=O)NCc1ccc(C)o1,nt,4,-3,nt,4,nt
COc1ccc(N2C(=O)CC(N3CCC(O)(c4ccc(Cl)cc4)CC3)C2=O)cc1 (stereo unspecified),0,-4,-5,2,77*,-1
O=C(Nc1ccccc1)c1cc(C2CCCCN2C(=O)c2ccccc2)on1 (stereo unspecified),nt,5,2,nt,-1,nt
CC1=C(C(=O)OC2CCCCC2)C(c2ccc(C)o2)C2=C(CCCC2=O)N1 (stereo unspecified),2,-13,4,-2,3,nt
Cc1cc(C)c(C)c(S(=O)(=O)N2C(=S)NC(=O)C2C(C)C)c1C (stereo unspecified),-2,-5,0,-11,28*,6
COc1ccc(CCNC2CC(=O)N(CCc3ccc(OC)c(OC)c3)C2=O)cc1 (stereo unspecified),4,-4,3,3,78*,2
CCN1/C(=C\C(=S)Nc2ccccc2)Sc2ccccc21,10,10,14,11,71*,16
O=C1C2C3C=CC(CNS(=O)(=O)c4ccccc4)(O3)C2C(=O)N1c1ccc(Cl)cc1 (stereo unspecified),3,1,2,3,80*,69*
Cc1csc(NC(=O)c2ccc(COc3cccc(F)c3)o2)n1,nt,-9,-1,nt,2,nt
COc1ccc(C2SCCN2C(=S)Nc2ccc(Cl)cc2)cc1 (stereo unspecified),-1,-10,-3,-13,66*,9
COC(=O)[C@H](C)NC(=O)Nc1ccccc1F,4,-3,-1,-9,2,nt
CC(/C=N/n1c(-c2ccc(Cl)cc2)n[nH]c1=S)=C\c1ccco1,25,0,-4,-12,27*,15
NC(=O)c1sc2nc3c(c(-c4cccs4)c2c1N)CCCC3,-4,nt,nt,nt,nt,nt
O=C(Nc1c(Cl)cc2c(c1Cl)Cc1cc([N+](=O)[O-])ccc1-2)C(Cl)Cl,nt,5,-13,-1,9,nt
COc1ccc(CCNC(=O)Nc2ccc3c(c2)[C@@]2(CC(=O)N(CC(C)C)C2c2ccccc2)C(=O)N3C)cc1OC (stereo partly specified),nt,7,1,nt,6,nt
SMILES,JMJD2C inh,mABHD4 FP,SIAE primary,HTRA1 inh,PRMT1 FP inh,PRMT1 confirm
COCCCNC(=O)c1ccc(Cn2c(=O)c3ccccc3n(Cc3ccc(C(C)C)cc3)c2=O)cc1,nt,4,0,nt,4,nt
CCc1cc2c(nc1CC)CCCN2S(=O)(=O)c1ccc(C#N)cc1,nt,2,7,nt,59*,52*
Cn1cnc([N+](=O)[O-])c1S(=O)(=O)Oc1ccc(Cl)cc1,nt,-3,0,4,31*,23*
CN=c1sc2c(n1C)C(=O)c1ccccc1C2=O,nt,15,9,4,6,nt
CCOC(=O)c1c(SCCN2CCCC2)n(-c2ccccc2)c(=S)n(-c2ccccc2)c1=O,nt,-2,1,3,52*,40*
CSS(=O)(=O)c1cccc2cccnc12,6,4,8,nt,92*,96*
O=C(CSc1nccc(=O)[nH]1)Nc1ccc(F)c(Cl)c1,1,-1,5,-5,42*,30*
CC(=O)N1N=C(c2cccc(NS(C)(=O)=O)c2)CC1c1cccs1 (stereo unspecified),1,11,-4,1,1,nt
CCCCOCCCNC(=O)C[C@H]1C[C@@]2(C(=O)OC)C(=C[C@H](C(C)(C)C)O[C@@H]2C)N(Cc2ccco2)C1=O,nt,0,2,nt,-2,nt
COCCCOc1cc(NCc2ccccc2)c2ncn(C(C)C)c2c1,3,8,4,5,0,nt
c1ccc(-c2nccc(-c3ccco3)n2)nc1,-9,-2,-5,11,1,nt
CCOC(=O)N1C(=O)C[C@](Sc2ccc(OC)cc2)(C(=O)N(C)C)[C@H]1c1ccc(OC)cc1,nt,0,2,nt,46*,37*
Cc1ccsc1/C=C/C1=Cc2c(sc(NC(=O)CSc3n[nH]c(N)n3)c2C#N)C(C)(C)C1,-5,-6,-14,-21,41*,4
COc1cc(C)c(NC(=O)C(=S)NCCc2ccccc2)cc1C,-29,1,-7,-7,31*,38*
CCOC(=O)C1=C(C)N=c2s/c(=C/c3cccc(OCC(=O)O)c3)c(=O)n2C1c1ccc(F)cc1 (stereo unspecified),4,-23,-16,nt,41*,0
COC(=O)c1ccccc1S(=O)(=O)N(Cc1ccco1)Cc1cc2cc(OC)ccc2[nH]c1=O,-10,6,-1,-2,30*,-2
O=C(C1CCCN(S(=O)(=O)c2ccc(Br)s2)C1)N1CCN(Cc2ccccc2)CC1 (stereo unspecified),nt,-3,1,nt,-5,nt
COC(=O)[C@]12C[C@H](CC(=O)N3CCOCC3)C(=O)N(Cc3ccc4c(c3)OCO4)C1=C[C@H](C(C)C)O[C@@H]2C1CC1,nt,1,-7,nt,6,nt
Cc1ccnc(NC(=S)N2CC3CN(c4cccc(C(F)(F)F)c4)CC3C2)c1 (stereo unspecified),nt,13,-1,nt,25*,23*
Oc1ccc(Cl)cc1/C=N/c1nccs1,-3,0,4,2,1,nt
C#CCN1CC(COCCCC)Oc2cccc(Oc3ccc(C(C)(C)C)c(C)c3)c2S1(=O)=O (stereo unspecified),nt,-4,-5,nt,-5,nt
O=C(CSC1=NCCS1)Nc1ccc(S(=O)(=O)NC2CCCCC2)cc1,1,-12,1,-15,29*,26*
CC1(C(=O)CSc2nc3ccccc3s2)CCC(=O)O1 (stereo unspecified),3,2,6,6,29*,22*
COc1ccccc1N1C(=O)CC(Sc2n[nH]c(-c3cccc(C)c3)n2)C1=O (stereo unspecified),-4,5,3,2,88*,73*
C=CCNc1nnc(SC2CC(=O)N(c3ccc(OCCC)cc3)C2=O)s1 (stereo unspecified),8,-3,4,-1,67*,66*
